Measurements taken from ChEMBL document CHEMBL3232810, “Synthesis, biological evaluation and 3D-QSAR studies of new chalcone derivatives as inhibitors of human P-glycoprotein” (Bioorg Med Chem, 2014).
pIC50: −log10 of the molar value.

Biological target: ATP-dependent translocase ABCB1 (Homo sapiens, UniProt P08183)
Experiment: Inhibition of P-gp-mediated daunorubicin efflux in human CCRF-CEM/VCR1000 cells measured within 1 hr by FACS flow cytometry
Procedure, shortened: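 CCRF vcr1000 cells kept in RPMI 1640 with 10% FCS and 1000 ng/mL vincristine; vincristine washed out 1 week before use. Cells at 1×10⁶/mL were preloaded with daunorubicin (3 µmol/L final), 30 min, 37 °C. After pelleting they were resuspended in warm medium with inhibitor, eight concentrations (1:3 serial), top 20–200 µM. Aliquots at 0, 60, 120, 180 and 240 s went into ice-cold stop solution (5 µmol/L GPV31 final). Initial efflux rates came from linear regression, and IC50 from a Hill-equation fit of rate versus concentration.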

Sequence of ATP-dependent translocase ABCB1 (P08183 whole entry): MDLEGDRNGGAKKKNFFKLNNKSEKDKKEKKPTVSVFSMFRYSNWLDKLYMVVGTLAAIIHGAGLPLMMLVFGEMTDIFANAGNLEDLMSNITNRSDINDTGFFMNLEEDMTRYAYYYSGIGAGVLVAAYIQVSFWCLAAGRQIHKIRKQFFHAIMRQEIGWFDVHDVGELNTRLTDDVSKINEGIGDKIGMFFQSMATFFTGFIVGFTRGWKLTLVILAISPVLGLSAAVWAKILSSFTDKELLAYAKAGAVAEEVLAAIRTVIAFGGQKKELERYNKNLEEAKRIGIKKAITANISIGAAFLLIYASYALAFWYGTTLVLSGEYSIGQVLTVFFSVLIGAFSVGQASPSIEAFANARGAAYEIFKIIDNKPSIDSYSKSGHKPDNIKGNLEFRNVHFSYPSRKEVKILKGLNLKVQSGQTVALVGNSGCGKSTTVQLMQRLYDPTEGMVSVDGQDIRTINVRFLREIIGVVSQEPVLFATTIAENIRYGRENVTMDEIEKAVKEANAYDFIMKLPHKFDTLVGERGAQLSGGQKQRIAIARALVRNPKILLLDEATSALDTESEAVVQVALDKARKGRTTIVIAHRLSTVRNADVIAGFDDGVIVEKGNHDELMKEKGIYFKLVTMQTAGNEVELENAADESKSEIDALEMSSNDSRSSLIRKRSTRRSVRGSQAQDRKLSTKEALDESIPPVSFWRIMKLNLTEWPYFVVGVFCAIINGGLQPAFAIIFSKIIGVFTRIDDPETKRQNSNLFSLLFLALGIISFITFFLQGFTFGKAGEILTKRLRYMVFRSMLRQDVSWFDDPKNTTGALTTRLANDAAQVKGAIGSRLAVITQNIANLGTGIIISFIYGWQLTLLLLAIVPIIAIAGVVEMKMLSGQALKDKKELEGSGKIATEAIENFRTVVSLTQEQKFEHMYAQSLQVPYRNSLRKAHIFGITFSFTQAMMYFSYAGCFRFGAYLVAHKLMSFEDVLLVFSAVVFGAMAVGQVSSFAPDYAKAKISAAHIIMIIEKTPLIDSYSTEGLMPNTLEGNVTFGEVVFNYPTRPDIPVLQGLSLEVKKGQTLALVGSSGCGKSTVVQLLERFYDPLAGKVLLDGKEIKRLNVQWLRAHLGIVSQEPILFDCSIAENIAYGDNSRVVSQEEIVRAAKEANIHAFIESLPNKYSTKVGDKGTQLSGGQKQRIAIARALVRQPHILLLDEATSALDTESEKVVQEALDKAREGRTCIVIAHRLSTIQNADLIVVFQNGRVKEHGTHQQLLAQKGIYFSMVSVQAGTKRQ

SMILES | pIC50
COc1cc2c(cc1OC)C(=O)/C(=C/c1ccc(N(C)C)cc1)C2 | 6.89
COc1ccc2c(c1)CC/C(=C\C=C\c1cc(OC)c(OC)c(OC)c1)C2=O | 5.76
COc1ccccc1C(=O)/C=C/c1c(C)cc(C)cc1C | 5.07
COc1ccc(C(=O)/C=C/c2ccc(OC)c3ccccc23)cc1OC | 5.56
COc1ccccc1/C=C/C=C/C(=O)c1cc(OC)c(OC)c(OC)c1 | 5.86
COc1ccccc1/C=C/C=C/C(=O)c1cc(OC)c(O)c(OC)c1 | 4.92
COc1cc(C(=O)/C=C/c2ccccc2SC)cc(OC)c1OC | 6.19
COc1cc(C(=O)/C=C/C=C/c2ccccc2SC)cc(OC)c1OC | 6.06
COc1cc2c(cc1OC)C(=O)/C(=C/C=C/c1ccc(N(C)C)cc1)C2 | 7.40
COc1ccc2c(c1)CC/C(=C\c1ccc3ccccc3c1)C2=O | 5.45
COc1cc2c(cc1OC)C(=O)/C(=C/C=C/c1cc(OC)c(OC)c(OC)c1)CC2 | 6.85
COc1ccc2c(c1)C(=O)/C(=C/C=C/c1cc(OC)c(OC)c(OC)c1)C2 | 5.94
COc1cc(/C=C/C=C2\Cc3ccc(OC)c(OC)c3C2=O)cc(OC)c1OC | 5.58
COc1cc(/C=C/C=C2\Cc3ccc(OC)c(OC)c3C2=O)ccc1O | 5.63
COc1ccc2c(c1)C/C(=C\C=C\c1ccccc1OC)C2=O | 5.41
COc1cc(C(=O)/C=C/c2ccc(C(=O)O)cc2)cc(OC)c1OC | 3.85
COc1ccc(C(=O)/C=C/c2cccc(/C=C/C(=O)c3ccc(OC)c(OC)c3)c2)cc1OC | 6.85
COc1cc(C(=O)/C=C/c2cccc(/C=C/C(=O)c3cc(OC)c(OC)c(OC)c3)c2)cc(OC)c1OC | 6.92
COc1cc(/C=C/C(=O)c2cccc(C(=O)/C=C/c3cc(OC)c(OC)c(OC)c3)c2)cc(OC)c1OC | 6.85
COc1cc(/C=C/C=C/C(=O)c2cccc(C(=O)/C=C/C=C/c3cc(OC)c(OC)c(OC)c3)c2)cc(OC)c1OC | 7.22
COC(=O)C1=C(O)/C(=C/C=C/c2ccccc2OC)CCC1 | 4.69
